Reference: ChEMBL document CHEMBL1151204, “Hypoglycemic effect and antioxidant potential of kaempferol-3,7-O-(alpha)-dirhamnoside from Bauhinia forficata leaves” (J Nat Prod, 2004)
Each block holds one compound with its values, some of them ahead of it. Calls of active or inactive are those of the source. No cut-off for these calls is given here.

How the values were obtained:
Rattus norvegicus [1] = test: Hypoglycemic activity in normal 16 hrs fasted Wistar rat assessed as reduction in serum glucose level at 50 mg/kg, po after 1 hr by glucose oxidase method; assay type: functional
Summary of the method: (§1)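 Male Wistar rats, 160–190 g, fasted ≥16 h with free water. Groups: control, vehicle (0.5 mL 1% EtOH–H2O) and compound by oral gavage. Retro-orbital blood drawn and centrifuged; serum glucose by glucose oxidase at 0, 1, 2 and 3 h. Mean ± SEM, n = 6 in duplicate, compared with the 0 h value.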

Rattus norvegicus [2] = test: Hypoglycemic activity in normal 16 hrs fasted Wistar rat assessed as reduction in serum glucose level at 100 mg/kg, po after 1 hr by glucose oxidase method; assay type: functional; summary of the method: as §1
Rattus norvegicus [3] = test: Hypoglycemic activity in normal 16 hrs fasted Wistar rat assessed as reduction in serum glucose level at 200 mg/kg, po after 1 hr by glucose oxidase method; assay type: functional; summary of the method: as §1
Rattus norvegicus [4] = test: Hypoglycemic activity in normal 16 hrs fasted Wistar rat assessed as reduction in serum glucose level at 50 mg/kg, po after 2 hrs by glucose oxidase method; assay type: functional; summary of the method: as §1
Rattus norvegicus [5] = test: Hypoglycemic activity in normal 16 hrs fasted Wistar rat assessed as reduction in serum glucose level at 100 mg/kg, po after 2 hrs by glucose oxidase method; assay type: functional; summary of the method: as §1
Rattus norvegicus [6] = test: Hypoglycemic activity in normal 16 hrs fasted Wistar rat assessed as reduction in serum glucose level at 200 mg/kg, po after 2 hrs by glucose oxidase method; assay type: functional; summary of the method: as §1
Rattus norvegicus [7] = test: Hypoglycemic activity in normal 16 hrs fasted Wistar rat assessed as reduction in serum glucose level at 50 mg/kg, po after 3 hrs by glucose oxidase method; assay type: functional; summary of the method: as §1
Rattus norvegicus [8] = test: Hypoglycemic activity in normal 16 hrs fasted Wistar rat assessed as reduction in serum glucose level at 100 mg/kg, po after 3 hrs by glucose oxidase method; assay type: functional; summary of the method: as §1
Rattus norvegicus [9] = test: Hypoglycemic activity in normal 16 hrs fasted Wistar rat assessed as reduction in serum glucose level at 200 mg/kg, po after 3 hrs by glucose oxidase method; assay type: functional; summary of the method: as §1
Rattus norvegicus [10] = test: Hypoglycemic activity in diabetic 16 hrs fasted Wistar rat assessed as reduction in alloxan-induced serum glucose level at 50 mg/kg, po after 1 hr by glucose oxidase method; assay type: functional
Summary of the method: (§2)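 Male Wistar rats, 160–190 g. Alloxan monohydrate 60 mg/kg i.v. in 0.9% NaCl given after an overnight fast. Rats with serum glucose 25–30.5 mmol/L at 72 h were fasted and randomized to diabetic, vehicle (0.5 mL 1% EtOH–H2O) or compound groups. Compound given by oral gavage. Retro-orbital serum glucose by glucose oxidase at 0, 1, 2 and 3 h. Mean ± SEM, n = 6 in duplicate, compared with 0 h.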

Rattus norvegicus [11] = test: Hypoglycemic activity in diabetic 16 hrs fasted Wistar rat assessed as reduction in alloxan-induced serum glucose level at 100 mg/kg, po after 1 hr by glucose oxidase method; assay type: functional; summary of the method: as §2
Rattus norvegicus [12] = test: Hypoglycemic activity in diabetic 16 hrs fasted Wistar rat assessed as reduction in alloxan-induced serum glucose level at 200 mg/kg, po after 1 hr by glucose oxidase method; assay type: functional; summary of the method: as §2
Rattus norvegicus [13] = test: Hypoglycemic activity in diabetic 16 hrs fasted Wistar rat assessed as reduction in alloxan-induced serum glucose level at 50 mg/kg, po after 2 hrs by glucose oxidase method; assay type: functional; summary of the method: as §2
Rattus norvegicus [14] = test: Hypoglycemic activity in diabetic 16 hrs fasted Wistar rat assessed as reduction in alloxan-induced serum glucose level at 100 mg/kg, po after 2 hrs by glucose oxidase method; assay type: functional; summary of the method: as §2
Rattus norvegicus [15] = test: Hypoglycemic activity in diabetic 16 hrs fasted Wistar rat assessed as reduction in alloxan-induced serum glucose level at 200 mg/kg, po after 2 hrs by glucose oxidase method; assay type: functional; summary of the method: as §2
Rattus norvegicus [16] = test: Hypoglycemic activity in diabetic 16 hrs fasted Wistar rat assessed as reduction in alloxan-induced serum glucose level at 50 mg/kg, po after 3 hrs by glucose oxidase method; assay type: functional; summary of the method: as §2
Rattus norvegicus [17] = test: Hypoglycemic activity in diabetic 16 hrs fasted Wistar rat assessed as reduction in alloxan-induced serum glucose level at 100 mg/kg, po after 3 hrs by glucose oxidase method; assay type: functional; summary of the method: as §2
Rattus norvegicus [18] = test: Hypoglycemic activity in diabetic 16 hrs fasted Wistar rat assessed as reduction in alloxan-induced serum glucose level at 200 mg/kg, po after 3 hrs by glucose oxidase method; assay type: functional; summary of the method: as §2
Rattus norvegicus [19] = test: Hypoglycemic activity in 16 hrs fasted Wistar rat assessed as reduction in serum glucose level at 100 mg/kg, po measured after 30 mins of glucose challenge by oral glucose tolerance test; assay type: functional
Summary of the method: (§3)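 Male Wistar rats, 160–190 g, fasted ≥16 h with water allowed. Oral gavage of glucose 4 g/kg alone or with compound 100 mg/kg. Controls: untreated rats and tolbutamide 100 mg/kg. Blood drawn from the retro-orbital plexus before and at 30, 60, 90 and 180 min after the load. Serum glucose by glucose oxidase; mean ± SEM, n = 3 in duplicate.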

Rattus norvegicus [20] = test: Hypoglycemic activity in 16 hrs fasted Wistar rat assessed as reduction in serum glucose level at 100 mg/kg, po measured after 60 mins of glucose challenge by oral glucose tolerance test; assay type: functional; summary of the method: as §3
Rattus norvegicus [21] = test: Hypoglycemic activity in 16 hrs fasted Wistar rat assessed as reduction in serum glucose level at 100 mg/kg, po measured after 90 mins of glucose challenge by oral glucose tolerance test; assay type: functional; summary of the method: as §3
Rattus norvegicus [22] = test: Hypoglycemic activity in 16 hrs fasted Wistar rat assessed as reduction in serum glucose level at 100 mg/kg, po measured after 180 mins of glucose challenge by oral glucose tolerance test; assay type: functional; summary of the method: as §3
[23] = tested on: Radical scavenging activity; test: Antioxidant activity assessed as DPPH radical scavenging activity; assay type: functional
Summary of the method: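 DPPH in EtOH, 200 μM, in the medium; radical loss read as absorbance decrease at 515 nm.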

Lung [24] = test: Antioxidant activity in Wistar rat lung assessed as half maximal inhibition of myeloperoxidase; assay type: functional, tissue-based
Summary of the method: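 Enzyme source: rat lung homogenised in ice-cold phosphate buffer. Activity was read as the slope of absorbance at 450 nm with o-dianisidine-2HCl and H2O2 and converted to units against a standard curve of commercial enzyme. Each concentration point was monitored kinetically, and the concentration giving half-maximal inhibition (K0.5) was taken from the inhibition curve.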

Liver microsomes [25] = test: Antioxidant activity in Wistar rat liver microsomes assessed as inhibition of ascorbyl radical-induced lipid peroxidation by TBARS assay; assay type: functional, Microsome
Summary of the method: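 Microsomes from male Wistar rat liver, isolated by differential centrifugation with calcium aggregation and stored at -70 °C; protein by Lowry, fixed at 2 mg/mL. Ascorbyl-radical peroxidation started with 25 µM FeSO4 plus 500 µM ascorbate. TBARS read with extinction coefficient 1.56 × 10^5 M-1 cm-1; IC50 derived; mean ± SEM, n = 3 in duplicate.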

Liver microsomes [26] = test: Antioxidant activity in Wistar rat liver microsomes assessed as inhibition of hydroxyl radical-induced lipid peroxidation by TBARS assay; assay type: functional, Microsome
Summary of the method: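 Male Wistar rat liver microsomes, isolated by differential centrifugation with calcium aggregation and stored at -70 °C, at 2 mg protein/mL in 0.1 M KH2PO4 pH 7.4. Hydroxyl-radical peroxidation started with 25 µM FeCl2, 2.8 mM H2O2 and 100 µM sodium ascorbate. TBARS read with extinction coefficient 1.56 × 10^5 M-1 cm-1; IC50 derived; mean ± SEM, n = 3 in duplicate.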

[27] = Antioxidant activity in 1-alpha-phosphatidylcholine liposome assessed as inhibition of ascorbyl radical-induced lipid peroxidation by TBARS assay; assay type: functional
Summary of the method: (§4)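 Egg-yolk phosphatidylcholine or soybean asolectin bilayer liposomes made by cholate/deoxycholate solubilisation then dialysis; lipid 12.5 mg/mL. Ascorbyl-radical peroxidation started with 25 µM FeSO4 plus 500 µM ascorbate. TBARS read with extinction coefficient 1.56 × 10^5 M-1 cm-1; IC50 derived; mean ± SEM, n = 3 in duplicate.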

[28] = Antioxidant activity in asolectin liposome assessed as inhibition of ascorbyl radical-induced lipid peroxidation by TBARS assay; assay type: functional; summary of the method: as §4
Lung [29] = test: Antioxidant activity in Wistar rat lung assessed as maximal inhibition of myeloperoxidase at 400 uM

IC50 [23]: 84 µM
IC50 (Liver microsomes [25]): 320 µM
IC50 (Liver microsomes [26]): 85 µM
IC50 [27]: 112 µM
IC50 [28]: 223 µM
Structure (SMILES): C[C@@H]1O[C@@H](Oc2cc(O)c3c(=O)c(O[C@@H]4O[C@@H](C)[C@H](O)[C@@H](O)[C@H]4O)c(-c4ccc(O)cc4)oc3c2)[C@H](O)[C@H](O)[C@H]1O [KAEMPFERITRIN]
Activity (Rattus norvegicus [1]): 5.5 mmol/L
Activity (Rattus norvegicus [2]): 5.4 mmol/L
Activity (Rattus norvegicus [3]): 4.5 mmol/L
Activity (Rattus norvegicus [4]): 5.9 mmol/L
Activity (Rattus norvegicus [5]): 5.5 mmol/L
Activity (Rattus norvegicus [6]): 5 mmol/L
Activity (Rattus norvegicus [7]): 6.2 mmol/L
Activity (Rattus norvegicus [8]): 6.2 mmol/L
Activity (Rattus norvegicus [9]): 5.1 mmol/L
Activity (Rattus norvegicus [10]): 23.5 mmol/L
Activity (Rattus norvegicus [11]): 24.3 mmol/L
Activity (Rattus norvegicus [12]): 22.4 mmol/L
Activity (Rattus norvegicus [13]): 25.2 mmol/L
Activity (Rattus norvegicus [14]): 24 mmol/L
Activity (Rattus norvegicus [15]): 22.2 mmol/L
Activity (Rattus norvegicus [16]): 25.3 mmol/L
Activity (Rattus norvegicus [17]): 24 mmol/L
Activity (Rattus norvegicus [18]): 22.4 mmol/L
Activity (Rattus norvegicus [19]): 9.5 mmol/L
Activity (Rattus norvegicus [20]): 8.8 mmol/L
Activity (Rattus norvegicus [21]): 8.2 mmol/L
Activity (Rattus norvegicus [22]): 6.7 mmol/L
K (Lung [24]): 86 µM
Activity (Lung [29]): Active

Structure (SMILES): O=c1c(O)c(-c2ccc(O)c(O)c2)oc2cc(O)cc(O)c12 [QUERCETIN]
IC50 (Liver microsomes [25]): 125 µM
IC50 (Liver microsomes [26]): 7.5 µM
IC50 [27]: 80 µM
IC50 [28]: 80 µM

Structure (SMILES): CCCCNC(=O)NS(=O)(=O)c1ccc(C)cc1 [TOLBUTAMIDE]
Activity (Rattus norvegicus [19]): 7.8 mmol/L
Activity (Rattus norvegicus [20]): 6.3 mmol/L
Activity (Rattus norvegicus [21]): 5.9 mmol/L
Activity (Rattus norvegicus [22]): 5.2 mmol/L
